What was measured:
[1] = tested on: MDA-MB-231; test: Antiproliferative activity against human MDA-MB-231 cells at 10 uM after 72 hrs; type: functional
Outline: (§1)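 MDA-MB-231 cells grown in serum-containing EMEM (10% FBS) were plated at 1 × 10⁴ cells/well. 24 h later they were exposed to a single compound level in fresh serum medium, using DMSO/ethanol stocks diluted into the medium. At 72 h, WST-1 was added for 3 h and formazan read at 450 nm (ref 650). Values are % growth inhibition versus controls, averaged ± SD over three experiments, each in triplicate.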

[2] = tested on: MDA-MB-231; test: Antiproliferative activity against human MDA-MB-231 cells after 72 hrs; type: functional, cell-based; conditions: MDA-MB-231, 72 h
Outline: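 MDA-MB-231 (ER-negative) monolayers in EMEM with 10% FBS, L-glutamine, pyruvate, NEAA, insulin at 37 °C, 5% CO2. Seeded 1 × 10⁴ cells/well with serum and dosed 24 h later with compound at 1–100 (DMSO and/or ethanol stocks diluted into medium). After 72 h, 3 h WST-1 read at 450 nm (ref 650). IC50 = concentration halving OD versus untreated controls. Mean ± SD, three independent experiments.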

[3] = tested on: MDA-MB-231; test: Antiproliferative activity against human MDA-MB-231 cells at 3 uM after 72 hrs; type: functional; outline: as §1
[4] = tested on: MDA-MB-231; test: Antiproliferative activity against human MDA-MB-231 cells at 1 uM after 72 hrs; type: functional; outline: as §1
[5] = tested on: MDA-MB-231; test: Antiproliferative activity against human MDA-MB-231 cells at 30 uM after 72 hrs; type: functional; outline: as §1
[6] = tested on: MDA-MB-231; test: Antiproliferative activity against human MDA-MB-231 cells at 100 uM after 72 hrs; type: functional; outline: as §1

Q: Which results are given for CN(C)CCNc1cc2c(c3oc4ccccc4c(=O)c13)CC(N)C(C)(C)O2 (configuration not stated)?
A: Activity [1]: 20%; IC50 [2]: 38 µM; Activity [3]: 20%; Activity [4]: 20%

Q: What does the source list for COc1cc2c(c3oc4ccccc4c(=O)c13)CC(NCCN(C)C)C(C)(C)O2 (configuration not stated)?
A: Activity [5]: 15%; Activity [6]: 74%; Activity [1]: 15%; IC50 [2]: 57 µM; Activity [3]: 12%; Activity [4]: 12%

Q: CCN(CC)CCNC1Cc2c(cc(OC)c3c(=O)c4ccccc4oc23)OC1(C)C (configuration not stated) was tested. Which Activity [5] did it give?
A: 15%

Q: What about the Activity [6] of the same compound?
A: 74%

Q: What about the Activity [1] of the same compound?
A: 15%

Q: What about the IC50 [2] of the same compound?
A: 44 µM

Q: What about the Activity [3] of the same compound?
A: 12%

Q: What about the Activity [4] of the same compound?
A: 12%

Q: Which IC50 [2] does the source give for CCN(CC)CCNc1cc2c(c3oc4ccccc4c(=O)c13)C=C([N+](=O)[O-])C(C)(C)O2 here?
A: > 100 µM

Q: How did the Activity [1] turn out when CN(C)CCNc1cc2c(c3oc4ccccc4c(=O)c13)CC([N+](=O)[O-])C(C)(C)O2 (configuration not stated) was run?
A: 20%

Q: And the IC50 [2]?
A: > 100 µM

Q: What about the Activity [3] of the same compound?
A: 20%

Q: And the Activity [4]?
A: 20%

Q: With CCN(CC)CCNc1cc2c(c3oc4ccccc4c(=O)c13)CC(N)C(C)(C)O2 (configuration not stated) as the compound, how does the Activity [6] read?
A: 75%

Q: And the IC50 [2]?
A: 62 µM

Q: CN(C)CCNc1cc2c(c3oc4ccccc4c(=O)c13)CC(NC(=O)CN(C)C)C(C)(C)O2 (configuration not stated) was tested. Which Activity [1] did it give?
A: 20%

Q: And the IC50 [2]?
A: 50 µM

Q: What about the Activity [3] of the same compound?
A: 20%

Q: And the Activity [4]?
A: 20%

Q: What does the source list for CN(C)CCNc1cc2c(c3oc4ccccc4c(=O)c13)CC(NCCN(C)C)C(C)(C)O2 (configuration not stated)?
A: Activity [1]: 20%; IC50 [2]: 46 µM; Activity [3]: 20%; Activity [4]: 20%

Q: CCN(CC)CCNc1cc2c(c3oc4ccccc4c(=O)c13)CC(NCCN(CC)CC)C(C)(C)O2 (configuration not stated) was tested. Which Activity [6] did it give?
A: 75%

Q: And the IC50 [2]?
A: 73 µM

Q: COc1cc2c(c3oc4ccccc4c(=O)c13)CC(N)C(C)(C)O2 (configuration not stated) was tested. Which Activity [5] did it give?
A: 15%

Q: What about the Activity [6] of the same compound?
A: 74%

Q: What about the Activity [1] of the same compound?
A: 15%

Q: And the IC50 [2]?
A: 53 µM

Q: What about the Activity [3] of the same compound?
A: 12%

Q: And the Activity [4]?
A: 12%

Q: For CCN(CC)CC(=O)NC1Cc2c(cc(OC)c3c(=O)c4ccccc4oc23)OC1(C)C (configuration not stated), which Activity [5] is on record?
A: 15%

Q: What about the Activity [6] of the same compound?
A: 74%

Q: And the Activity [1]?
A: 15%

Q: What about the IC50 [2] of the same compound?
A: 52 µM

Q: What about the Activity [3] of the same compound?
A: 12%

Q: And the Activity [4]?
A: 12%

Q: Which Activity [5] does the source give for CCN(CC)CCNc1cc2c(c3oc4ccccc4c(=O)c13)CC([N+](=O)[O-])C(C)(C)O2 (configuration not stated) here?
A: 20%

Q: What about the Activity [6] of the same compound?
A: 20%

Q: What about the IC50 [2] of the same compound?
A: > 100 µM

Q: How did the IC50 [2] turn out when CN(C)CCNc1cc2c(c3oc4ccccc4c(=O)c13)C=C([N+](=O)[O-])C(C)(C)O2 was run?
A: 21 µM

Q: COc1cc2c(c3oc4ccccc4c(=O)c13)CC(NC(=O)CN(C)C)C(C)(C)O2 (configuration not stated) was tested. Which Activity [5] did it give?
A: 15%

Q: What about the Activity [6] of the same compound?
A: 74%

Q: And the Activity [1]?
A: 15%

Q: What about the IC50 [2] of the same compound?
A: 51 µM

Q: And the Activity [3]?
A: 12%

Q: What about the Activity [4] of the same compound?
A: 12%

Q: CCN(CC)CCNc1cc2c(c3oc4ccccc4c(=O)c13)CC(NC(=O)CN(CC)CC)C(C)(C)O2 (configuration not stated) was tested. Which Activity [6] did it give?
A: 75%

Q: What about the IC50 [2] of the same compound?
A: 68 µM

Reference: ChEMBL document CHEMBL1143800, “Design and synthesis of new pyranoxanthenones bearing a nitro group or an aminosubstituted side chain on the pyran ring. Evaluation of their growth inhibitory activity in breast cancer cells” (Eur J Med Chem, 2007)
